Screening results: PubChem, The Scripps Research Institute Molecular Screening Center
OXTR agonist: human OXTR agonists, primary screen, fluorescence, CHO-OTR cells, Fluo-8 calcium; Fluo-8 calcium fluorescence; normalized: DMSO 0%, oxytocin 100%; activation, % at 3 µM; 0.32% of 320,000 active; AID 2435, 2010;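 active = activation above the mean of all tested compounds plus 3 SD, cutoff set per screening run, cut at about 20% in these data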;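 also: peak over basal fluorescence ratio from a 100 s FLIPR kinetic read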
CHRM4 antagonist: human M4 muscarinic receptor antagonists, primary screen, CHO cells, Fluo-8 calcium fluorescence; inhibition, % at 3 µM; 0.73% of 360,000 active; Muscarinic acetylcholine receptor M4 (Homo sapiens), P08173; CHO-hM4 cells, ACh EC80;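 active = inhibition above its plate's cutoff, the mean inhibition of sample wells plus 3 SD, cut at about 27% in these data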;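 also: 0% = acetylcholine EC80 with DMSO and 100% = DMSO without agonist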
Target sequence (P08173 whole entry, looked up): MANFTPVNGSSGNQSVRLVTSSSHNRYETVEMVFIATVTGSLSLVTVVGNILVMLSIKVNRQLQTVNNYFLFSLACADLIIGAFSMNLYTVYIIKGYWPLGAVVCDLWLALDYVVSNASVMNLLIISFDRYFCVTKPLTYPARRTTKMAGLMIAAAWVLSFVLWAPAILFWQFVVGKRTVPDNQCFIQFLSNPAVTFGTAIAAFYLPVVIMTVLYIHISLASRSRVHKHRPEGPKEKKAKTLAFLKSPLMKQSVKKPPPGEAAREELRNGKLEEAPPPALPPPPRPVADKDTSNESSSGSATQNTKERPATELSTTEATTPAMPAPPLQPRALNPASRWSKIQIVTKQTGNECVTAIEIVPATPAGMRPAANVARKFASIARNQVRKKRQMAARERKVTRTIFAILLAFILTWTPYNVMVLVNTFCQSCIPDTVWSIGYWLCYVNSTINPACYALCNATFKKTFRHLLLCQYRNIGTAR
M4 ag: human M4 muscarinic receptor agonists, primary screen, CHO-K1 cells, Fluo-8 calcium fluorescence | 0.14% of 360,000 active | CHO-K1 hM4/Gqi5; vehicle 0%, full acetylcholine response 100% | AID 624127, 2012 | activation, % at 3 µM | Muscarinic acetylcholine receptor M4 (Homo sapiens), P08173;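 active = activation above the run mean over all test wells plus 3 SD, cut at about 32% in these data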;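 also: peak over basal fluorescence ratio per well then scaled between controls; 0% = DMSO wells and 100% = acetylcholine at EC100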
V1aR counter: agonists of human V1a receptor, primary screen, counter-screen for OXTR agonist project, fluorescence, CHO-V1R cells; 0.25% of 320,000 active; AID 2797, 2010; Fluo-8 calcium fluorescence, agonist mode; 0% DMSO, 100% 3 nM vasopressin; Vasopressin V1a receptor (Homo sapiens), P37288; activation, % at 3 µM;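 active = activation above the mean activation of all tested compounds plus 3 SD, per screening run, cut at about 20% in these data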;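 also: signal is peak over basal fluorescence ratio across a 100 second FLIPR read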
OXTR potentiator: human OXTR potentiators, primary screen, fluorescence, CHO-OTR cells, Fluo-8 calcium; Oxytocin receptor (Homo sapiens), P30559; 0.061% of 320,000 active; activation, % at 3 µM; AID 2445, 2010; Fluo-8 calcium fluorescence, potentiator mode; 0% = oxytocin EC15, 100% = EC100;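 active = activation above that plate's cutoff, the mean activation of tested compounds plus 3 SD, cut at about 6.6% in these data, passing the limit was not always enough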;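 also: 100% uses oxytocin at 75 nM as the full agonist control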
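Material: human OTR in CHO cells. Compound: 3.0 µM, one dose. Timing: compound 6 min at room temperature before oxytocin, 100 s read. Evaluation: % activation of max/min ratio relative to oxytocin controls. Replication: single well per compound, singlicate. Signal: Fluo-8 calcium dye fluorescence.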
CHRM4 PAM: human M4 muscarinic receptor positive allosteric modulators, primary screen, CHO-K1 cells, Fluo-8 calcium fluorescence; Muscarinic acetylcholine receptor M4 (Homo sapiens), P08173; CHO-K1 hM4/Gqi5, ACh EC20; 0% = ACh EC20, 100% = maximal ACh; activation, % at 3 µM; 0.4% of 360,000 active; AID 624126, 2012;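 active = activation above its plate's cutoff, the mean activation of sample wells plus 3 SD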
An asterisk follows results filed as active; / = no result given. In the library only some 1.5% were active in any assay of this set; here they are far more common.

SMILES | OXTR agonist | CHRM4 antagonist | M4 ag | V1aR counter | OXTR potentiator | CHRM4 PAM
CS(=O)(=O)N1CCC(C(=O)Nc2ccccc2Sc2ccccc2)CC1 | 0 | 2 | 1 | -1 | 5 | -2
Nc1nc(N)c2cc(Sc3ccc(Cl)cc3)ccc2n1 | / | -9 | 11 | / | / | 6
CCCN1CCN(C(=O)c2cc3c(s2)-c2ccccc2OC3)CC1 | 0 | -2 | 3 | 2 | -6 | 2
O=C(CCCN1CCOCC1)c1ccc2c(c1)OCCO2 | 0 | -4 | 2 | 1 | 2 | 5
Cc1ccc(NC(=O)CNc2cccc(S(=O)(=O)N3CCCC3)c2)cc1F | 6 | -11 | 13 | 9 | -15 | 3
COC(=O)C1=C(C)N(Cc2ccccc2)C(=NCc2ccccc2)N[C@H]1c1ccccc1 | 18 | 15 | 11 | 7 | -10 | -3
CC12CCC(=O)C=C1CCC1C2CCC2(C)C(c3csc(N)n3)CCC12 (stereo unspecified) | / | 47* | 19 | / | / | -15
CC1CN(C(=O)COC(=O)c2ccc(O)cc2)CC(C)O1 (stereo unspecified) | 1 | -10 | 2 | 1 | -2 | 1
C[N+]1(C)CC[C@H](OC(=O)[C@@](O)(c2ccccc2)C2CCCC2)C1 | 8 | 99* | 0 | -1 | -16 | -18
CSC1=NC2(CC(c3ccccc3)Oc3cc(O)ccc32)CC(C)(C)N1 (stereo unspecified) | 21* | -11 | 22 | 42* | -21 | 3
CC(C)C[C@@H](CN1CCC[C@@H]1CN1C(=O)C(=O)NC[C@@H]1Cc1ccccc1)N1C[C@H](Cc2ccccc2)N(CC2CCCCC2)C(=O)C1=O | / | -2 | -1 | / | / | 4
COC(=O)C1=C(C)N(Cc2ccccc2)C(=NCCc2c[nH]c3ccccc23)N[C@H]1c1ccccc1 | 3 | 4 | 3 | 1 | -3 | 5
CCN(CC)CCN(C(=O)c1ccc2ccccc2c1)c1nc2ccc(F)cc2s1 | -1 | -7 | 1 | 2 | -12 | 18*
Nc1nonc1-n1nnc(C(=O)N/N=C/c2ccccc2Cl)c1CN1CCOCC1 | -1 | -6 | 0 | 0 | -3 | 16*
O=c1ccn(C2CCCCC2)c(=O)[nH]1 | / | -10 | 1 | / | / | 10
Cc1cccc(C)c1NC(=O)CS(=O)CC(=O)Nc1ccc(F)cc1F (stereo unspecified) | 1 | -1 | 1 | 1 | -5 | 3
CCOC(=O)N1CCC(N2CCN(Cc3ccc(F)c(F)c3)C(CCO)C2)CC1 (stereo unspecified) | 1 | -1 | 1 | 0 | 3 | 2
Cc1cccc(-n2c(C)nc3cc(C(=O)NCCN4CCOCC4)ccc32)c1 | / | 0 | 1 | / | / | -5
NC(=O)c1nsc(C(=O)N(c2ccccc2)C(C(=O)NCc2ccc(F)cc2)c2ccc(O)cc2)c1N (stereo unspecified) | 4 | 31* | 31 | 6 | -10 | -18
CC1CN(C(=O)N(C)C)CCN1C(=O)N(C)C (stereo unspecified) | 1 | 31* | 0 | 1 | 3 | 13
NC(=O)c1ccccc1NC(=O)c1ccc2c(c1)OCO2 | 0 | 1 | 1 | 1 | -11 | -3
O/C(=C\c1nc2ccccc2[nH]1)c1cccs1 | -1 | -4 | 3 | 0 | -6 | 6
Cc1cc(=O)[nH]c(SCC(=O)/C=C2\N(C)c3ccccc3C2(C)C)n1 | 23* | 33* | 13 | 7 | -16 | -22
O=C(COC(=O)c1cc[n+]([O-])cc1)Nc1ccc(Cl)cc1Cl | 0 | 7 | 0 | 2 | -6 | 1
CCCc1cc(C(=O)NNC(=S)NCc2ccccc2)cs1 | 0 | -7 | 2 | 0 | -11 | 8
SMILES | OXTR agonist | CHRM4 antagonist | M4 ag | V1aR counter | OXTR potentiator | CHRM4 PAM
Cc1sc2ncnc(N3CCC(C(=O)Nc4ccc(Cl)c(Cl)c4)CC3)c2c1C | 0 | 0 | 3 | 1 | -8 | 23*
Cc1cc(Cl)c(S(=O)(=O)N2CCSCC2)cc1OCC(N)=O | 1 | 1 | 4 | 0 | -7 | 19*
O=C1/C(=C\c2ccc(Cl)c(Cl)c2)CN(C(=O)CCN2CCOCC2)C/C1=C/c1ccc(Cl)c(Cl)c1 | / | 43* | 6 | / | / | -7
C=C(C)c1cccc(C(C)(C)NC(=O)N2CCN(C(=O)OCC)CC2)c1 | / | -12 | 1 | / | / | 6
C=CCN1C(=O)C(CC(=O)O)SC1=Nc1ccc(C(=O)O)cc1 (stereo unspecified) | 0 | 0 | 1 | 1 | -6 | 0
O=C(Nc1ccccc1)C1CCCN(C(=O)c2ccc(F)cc2)C1 (stereo unspecified) | 1 | -4 | 2 | 1 | -2 | 22*
COc1ccc(CNC[C@@H](CCCCN(C)Cc2ccc(OC)cc2)N2C[C@H](c3ccccc3)N(CCc3ccc(Cl)c(Cl)c3)C(=O)C2=O)cc1 | 29* | 21 | 60* | 58* | -16 | 3
Cc1c(C(=O)O)sc(=S)n1-c1ccccc1 | 0 | -5 | 2 | 1 | -16 | 20*
COc1ccc(C/C(C)=N/NC(=O)c2cccnc2)cc1 | 1 | -18 | 2 | 0 | -1 | 33*
COc1cccc(C(C(=O)NCc2ccco2)N(Cc2ccco2)C(=O)Cn2nnc3ccccc32)c1 (stereo unspecified) | -2 | 30* | 9 | 0 | -2 | -7
CN(C(=O)COC(=O)CNC(=O)c1cccs1)c1c(N)n(Cc2ccccc2)c(=O)[nH]c1=O | 1 | 3 | 1 | 0 | -3 | 4
COc1cc(O)c2c(=O)c(-c3ccc(O[C@@H]4O[C@H](CO)[C@@H](O)[C@H](O)[C@H]4O)cc3)coc2c1 | / | -9 | 1 | / | / | -4
N/C(Cc1ccccc1Sc1ccccc1)=N\O | 2 | -1 | 2 | 1 | 4 | 4
N#CC1=C(N)OC2=C(CC/C2=C\c2ccccc2)C1c1ccccc1 (stereo unspecified) | 28* | -3 | 7 | 26* | -19 | -9
CCCCCCCCCn1c2c(c(=N)c3c1CCC3)CCCC2 | / | 63* | 20 | / | / | -20
CC[C@@H](C)[C@H](NC(=O)OC(C)(C)C)c1nnc(S(=O)(=O)Cc2cc(C)ccc2C)o1 | -1 | 48* | 2 | 0 | -8 | -15
CCCC1=NN2C(=N)/C(=C\c3cc(C)n(Cc4ccccc4)c3C)C(=O)N=C2S1 | 48* | 1 | 42* | 43* | -18 | -16
CCC(C)CN1C(=O)CN(S(C)(=O)=O)CC1(C)C(=O)Nc1c(C)cccc1C (stereo unspecified) | / | -2 | 2 | / | / | 6
Cc1ccc(-c2csc(NC(=O)c3ccc(-c4ccccc4)cc3)n2)o1 | -1 | 40* | 9 | 1 | -6 | -10
CCCCNc1c(-c2ccc(-c3ccc(OC)cc3)c(OC)c2)nc2ccccn12 | -2 | 36* | 12 | 0 | -9 | -16
O=C(CSc1nnc(CNc2ccc(F)cc2)o1)c1ccccc1 | 1 | -21 | 4 | 2 | -9 | 23*
Cc1cc(-c2ccc(Cl)cc2)n2nc(N)nc2n1 | -2 | -1 | 0 | -1 | 0 | 28*
CC(C)N(Cc1nnc(-c2ccccc2Cl)o1)C(=O)COc1cccc(Cl)c1 | / | -24 | 14 | / | / | -4
